# LMPTP block: LMPTP (human) inhibition; AID 651560; recombinant LMPTP-A, OMFP fluorogenic substrate, fluorescence intensity; 0.22% of 360,000 active; P24666; inhibition, % at 20 µM;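 active = compounds that cut the enzyme signal by at least half of the control window in the single-dose screen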
#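 Assay system: LMPTP-A, protein tyrosine phosphatase of low molecular weight / Medium: pH 6.0 Bis-Tris buffer with DTT and Triton X-100 / Schedule: 50 min enzyme reaction at room temperature, protected from light / Measured by: endpoint fluorescence intensity from OMFP dephosphorylation / Read-out basis: % inhibition relative to no-enzyme and uninhibited control wells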
# SUMO1-SIM PPI: SUMO1-SIM interaction modulation | P63165 | SUMO1 binding to a labelled peptide, TR-FRET, 1 h | inhibition, % at 20 µM | 0.33% of 360,000 active | AID 602429; in the data active = inhibition above about 37%
# Target sequence (P63165 whole entry, looked up): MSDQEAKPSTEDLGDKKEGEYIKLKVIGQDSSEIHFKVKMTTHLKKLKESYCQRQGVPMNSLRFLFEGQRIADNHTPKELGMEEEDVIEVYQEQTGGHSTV
# Rpn11 block: blocks the human proteasome subunit Rpn11; O00487; human 26S proteasome, Ub4-pepOG fluorescence polarization; 20S core pre-blocked with epoxomicin; inhibition, % at 20 µM; 0.59% of 360,000 active; AID 588493;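 active = inhibition at 20 µM, scaled to each plate's controls, above about 33%, limit read from the data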
# Scp-1 inhibitor: blocks human Scp-1 phosphatase activity | Q9GZU7 | Recombinant Scp1, phosphopeptide, malachite green phosphate absorbance | inhibition, % at 20 µM | 0.88% of 340,000 active | AID 493091;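 active = inhibition above about 50% at 20 µM, limit read from the data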
#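 Assay system: SCP-1 catalytic fragment, aa 76-261 | Buffer or medium: Tris acetate buffer pH 5.5 with MgCl2 and Tween-20 | Compound: One concentration, 20 µM, with 1.0% DMSO | Also added: Phospho 17-mer peptide substrate | Signal: Absorbance at 630 nm | Incubation: 45 min enzyme reaction at room temperature | Measure: % inhibition of SCP-1 phosphate liberation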
# DNMT1 inh: DNMT1 (human) enzyme inhibition | P26358 | DNMT1 molecular beacon, Hinp1I cleavage, fluorescence | inhibition (reported as % activation of signal), % at 10 µM | 0.83% of 360,000 active; in the data active = inhibition above about 50%
# STEP block: blocks human striatal-enriched tyrosine phosphatase; P54829; recombinant STEP, OMFP fluorogenic substrate, fluorescence; inhibition, % at 20 µM; 0.25% of 360,000 active; AID 588621;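 active = inhibition at 20 µM, scaled per plate between control wells, above about 37%, limit read from the data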
# Target sequence (P54829 whole entry, looked up): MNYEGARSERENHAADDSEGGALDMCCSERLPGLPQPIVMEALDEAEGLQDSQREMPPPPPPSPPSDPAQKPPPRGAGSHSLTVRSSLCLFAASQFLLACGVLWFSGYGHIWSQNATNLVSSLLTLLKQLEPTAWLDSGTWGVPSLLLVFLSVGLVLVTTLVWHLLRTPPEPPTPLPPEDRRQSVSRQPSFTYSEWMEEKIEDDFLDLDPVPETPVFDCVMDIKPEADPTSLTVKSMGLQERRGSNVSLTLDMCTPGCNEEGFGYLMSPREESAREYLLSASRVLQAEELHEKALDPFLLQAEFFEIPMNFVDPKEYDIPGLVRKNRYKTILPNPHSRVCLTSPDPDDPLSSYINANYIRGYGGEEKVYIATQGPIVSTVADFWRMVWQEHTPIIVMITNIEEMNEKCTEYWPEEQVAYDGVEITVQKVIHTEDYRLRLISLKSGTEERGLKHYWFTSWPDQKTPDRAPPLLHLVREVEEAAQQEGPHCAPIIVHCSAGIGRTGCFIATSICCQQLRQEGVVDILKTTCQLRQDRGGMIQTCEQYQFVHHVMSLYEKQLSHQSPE
#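 Material: STEP (striatal-enriched tyrosine phosphatase) enzyme, cell-free | Medium: 50 mM Bis-Tris pH 6.0 with 2.5 mM DTT and 0.005% Tween 20 | Read-out: Percent inhibition scaled to no-enzyme and uninhibited-enzyme controls, plate-pattern corrected | Signal: Fluorescence read at 480 nm ex / 540 nm em | Times: 20 min reaction, room temperature, in the dark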
# DNMT1 inh conf: DNMT1 inhibition confirmation, single concentration; DNMT1 molecular beacon HinP1I cleavage, fluorescence; inhibition, % at 10 µM; AID 602385; shares compounds with DNMT1 inh; 8% of 2,300 active;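 active = average inhibition of at least 30% in the single-concentration confirmation test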
# Beacon interf: counter-screen for DNMT1 inhibitors: spectral interference; DNMT1 molecular beacon spectral interference counterscreen, fluorescence 485/520; 1% of 2,300 active; shares compounds with DNMT1 inh; activation (fluorescence interference), % at 10 µM; AID 602387;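 active = activation of at least 30% at 10 µM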;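 note: DNMT1 catalytic domain with a HinP1I cleavage step and a FAM/dabcyl DNA beacon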
# Hits are given with their value; i = inactive; nt = no result given. The list is not random: actives were taken first. Their share in the collection is about 2.3%.
SMILES,LMPTP block,SUMO1-SIM PPI,Rpn11 block,Scp-1 inhibitor,DNMT1 inh,STEP block,DNMT1 inh conf,Beacon interf
COc1cc(/C=N/Nc2ccc(Cl)c(C(=O)O)c2)ccc1OC(=O)c1cccs1,i,i,i,i,i,i,nt,nt
Cc1ccc(-c2nc3ccccc3s2)cc1NC(=S)NC(=O)/C=C/c1ccco1,i,i,i,i,54,i,i,i
c1ccc(-c2cnn3c(-c4ccccc4)c(-c4ccccc4)nc3n2)cc1,i,i,i,i,178,i,i,60
CNc1ccc([N+](=O)[O-])cc1-c1nc2ccccc2[nH]c1=O,i,i,i,i,51,i,i,i
O=c1c2ccccc2sc2nc(C3CCCCC3)n(Cc3ccco3)c(=O)c12,i,i,i,i,i,i,nt,nt
CCOC(=O)C1C(=O)CC(=O)CC1CC(C)SCC (centres undefined),i,i,i,i,79,i,i,i
COc1ccc(NC(=O)COc2ccc3c(C)cc(=O)oc3c2)cc1S(=O)(=O)N1CCCCC1,i,i,i,i,63,i,i,i
CCNC(=O)c1c(NC(=O)c2cc(-c3cc(C)ccc3O)n[nH]2)sc2c1CCCC2,i,i,i,i,76.0,i,i,i
CC(C)c1nc2sc3c(SCC(=O)NCc4ccco4)ncnc3c2c2c1CCC2,i,i,i,i,83.2,i,i,i
CCCNC(=O)c1ccc2c(=O)c(O)c(-c3ccc(C)cc3)[nH]c2c1,i,i,i,i,i,i,nt,nt
O=C(Nc1cccc(Cl)c1)c1nc[nH]c1C(=O)NCCCNC(=O)c1[nH]cnc1C(=O)Nc1cccc(Cl)c1,i,i,i,i,61,i,i,i
O=C(Nc1nnc([C@@H]2C[C@H](O)[C@@H](CO)O2)s1)Nc1ccccc1F,i,i,i,nt,i,i,nt,nt
CCCCCCCCN1C(=O)[C@H](CC(=O)N2CCSCC2)C[C@@]2(C(=O)OCC)CCCC=C12,i,i,nt,nt,nt,nt,nt,nt
CC1(NC(=O)CCc2nc3sc4c(c3c(=O)[nH]2)CCCC4)CCS(=O)(=O)C1 (centres undefined),i,i,i,nt,54,i,i,i
CC(C)CN(C(=O)COC(=O)c1cccs1)c1c(N)n(Cc2ccccc2)c(=O)[nH]c1=O,i,i,i,nt,i,i,nt,nt
CCCCN(C)CCn1c(=S)[nH]c2ncccc2c1=O,i,i,i,i,93.6,i,i,i
CN1CCN(C(=O)CCN2C(=O)c3ccccc3C2=O)CC1,i,i,i,i,51.2,i,i,i
Cc1ccc(NC(=O)c2nc[nH]c2C(=O)NCCCNC(=O)c2[nH]cnc2C(=O)Nc2ccc(C)cc2)cc1,i,i,i,i,59,i,i,i
O=C(OCC(=O)N1N=C(c2ccc(Cl)cc2)CC1c1ccco1)c1cccnc1 (centres undefined),i,i,i,i,81,i,i,i
CCN(C(=O)COC(=O)/C=C/c1ccc(F)cc1)C1CCCCC1,i,i,i,i,i,i,nt,nt
Cc1cc(C)n(-c2nc(Nc3ccccc3)nc(-n3nc(C)cc3C)n2)n1,i,i,i,i,64.0,i,i,i
CNC(=O)C[C@@H]1C(=O)N(c2ccc(Br)cc2)CC1(C)C,i,i,i,nt,i,i,nt,nt
Cc1ccc(-c2n[nH]c(=S)n2/N=C/C=C/c2ccccc2[N+](=O)[O-])cc1,i,i,i,i,i,i,nt,nt
N#C/C(=C\c1ccc(-c2ccc([N+](=O)[O-])cc2)o1)C(=O)Nc1nc(-c2cccs2)cs1,i,i,i,i,94.6,i,i,i
Cc1cccn2c(=O)c3cc(C(N)=S)c(=N)n(CCCOC(C)C)c3nc12,i,i,i,i,62.1,i,i,i
SMILES,LMPTP block,SUMO1-SIM PPI,Rpn11 block,Scp-1 inhibitor,DNMT1 inh,STEP block,DNMT1 inh conf,Beacon interf
COC(=O)CCCCCN1C(=O)NC(C2CC2)C(C(=O)OCc2ccccc2)=C1C (centres undefined),i,i,i,i,i,i,nt,nt
Cc1cnn(-c2cc(N/N=C/c3ccc(F)cc3)ncn2)c1,i,i,i,i,60.4,i,i,i
CCN(C(=O)COC(=O)/C=C/c1ccco1)C1CCCCC1,i,i,i,72.0,74.9,i,i,i
O=C(O)Cn1cc(/C=N/NC(=O)c2cc3cc(Br)ccc3o2)c2ccccc21,i,i,i,i,i,i,nt,nt
CC(C)CCN1C(=O)c2ccccc2C1c1nnnn1C(C)C (centres undefined),i,i,nt,nt,nt,nt,nt,nt
CCOC(=O)Cc1csc(NC(=O)/C=C/c2ccc(Cl)cc2)n1,i,i,i,i,i,i,nt,nt
CC(C)(C)c1ccc2c(c1)OC(C(=O)N/N=C\c1ccncc1)CO2 (centres undefined),i,i,i,i,i,i,nt,nt
Cc1ccc2[nH]c(C)c(/C=C/c3cc[n+](C)cc3)c2c1,i,i,nt,i,i,i,nt,nt
Cc1cc(NC(=O)CCSc2ccc(Cl)cc2)no1,i,i,i,i,i,i,nt,nt
CN(C)C(=O)c1ccc(-c2cc3onc(-c4ccccc4)c3c(=O)n2C)cc1,i,i,i,i,i,i,nt,nt
COC1=CC(=Cc2c(N)n3nc(CC(=O)N4CCCCC4)sc3nc2=O)C=C(OC)C1=O,i,i,nt,i,i,i,nt,nt
COc1ccc(CNC(=O)CN2C(=O)CCSc3ccc(S(=O)(=O)N4CCCC4)cc32)cc1,i,i,i,i,i,i,nt,nt
COc1cccc2cc(C(=O)Nc3cc(Cl)ccc3N3CCOCC3)c(=O)oc12,i,i,i,i,54.7,i,i,i
O=C(c1cc(C2CC2)nn1-c1ccccc1)N1CCN(c2ccc(O)cc2)CC1,i,i,i,i,i,i,nt,nt
Cc1cc(=O)oc2cc(OCC(=O)N/N=C/c3ccccc3O)ccc12,i,i,i,i,61,i,i,i
Cc1cccc(Nc2nnc(SCC(=O)NC(=O)Nc3ccc4c(c3)OCCO4)s2)c1,i,i,i,i,50,i,i,i
COc1ccc(C(=O)c2sc(Nc3ccccc3)nc2N)cc1,i,i,i,i,89,i,i,i
CSc1ccccc1NC(=O)CN(C)C(=O)/C=C/c1ccccc1,i,i,i,i,i,i,nt,nt
CC(C)(C)C(=O)CSc1ccc(S(=O)(=O)N2CCN(Cc3ccccc3)CC2)cn1,i,i,i,i,i,i,nt,nt
c1ccc(-c2cc(-c3nnc4n3N=C(c3ccc5ccccc5c3)CS4)[nH]n2)cc1,i,i,i,i,55.4,i,i,i

# Source: PubChem BioAssay
